Bioassay records deposited in PubChem BioAssay by Broad Institute.
A selection: hits, their analogues and other compounds. The true share with any hit is near 2.6%.
Xi reactivation: activators of X-chromosome reactivation in mouse fibroblasts. XiGFP mouse fibroblasts, % GFP-positive cells imaging, 3 d; cells co-treated with 5-aza-dC sensitizer; scaled so ellipticine positive control = 100%. activation, % at 7.58 µM. actives 0.055% (n = 360,000). AID 743238;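 active means mean normalized replicate activation at least 10% and every replicate at or above 10%; inconclusive means only one of the two criteria met; inactive means mean below 10% and not all replicates reach 10%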;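 further: 0% = median of on-plate neutral control wells and 100% = ellipticine 6 µM median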
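Assay system – SV40-immortalized XiGFP fibroblast cells, line 68-5-11 · Buffer or medium – DMEM supplemented with 5-aza-dC as sensitizing agent · Dosing – one concentration, pinned · Benchmarks – positive control ellipticine, 6 µM final · Times – 3 days compound exposure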
MITF act: activators of MITF-driven TRPM1 promoter activity in SK-MEL-5 cells | SK-MEL-5 TRPM1-promoter luciferase, 24 h; % of positive control, neutral wells = 0 | activation, % at 12.5 µM | actives 0.75% (n = 300,000) | AID 588334;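 active means mean activation of at least 80% with every replicate also reaching 80%; inconclusive means mean reaches 80% but some replicate falls short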;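 further: 0% = neutral control wells and 100% = parthenolide positive control wells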
esBAF inh: SWI/SNF esBAF complex inhibition; mouse ES cells, Bmi1-luciferase knock-in reporter, 24 h; 100% = twice the neutral-well signal; reporter increase, % at 12.5 µM; actives 2% (n = 350,000); AID 602393; in the data active means activation above about 40%; inconclusive means no clear call, values can overlap the other calls;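 further: 0% = median of the plate's neutral control wells and 100% = double that signal; a rise in the Bmi1 reporter signal indicates esBAF inhibition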
Vif imaging: inhibitors of HIV Vif. HEK293T cells, Vif self-association by quenched fluorescence, imaging, 24 h. actives 0.35% (n = 340,000). AID 602346. inhibition, % at 7.49 µM; in the data active means inhibition above about 50%, passing the limit was not always enough; inconclusive means no clear call, values can overlap the other calls; inactive means below about 31%
Wnt act: activators of Wnt/beta-catenin signaling | activation, % at 9.35 µM | Wnt/beta-catenin reporter cell assay, activator, plate reader | actives 1.2% (n = 300,000); in the data active means activation above about 30%, passing the limit was not always enough; inconclusive means no clear call, values can overlap the other calls;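 further: 0% = neutral control wells and 100% = positive control wells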
Numbers without * were called inactive; ? = inconclusive; / = no result shown.

SMILES	Xi reactivation	MITF act	esBAF inh	Vif imaging	Wnt act
O=C(Nc1ccc(CN2CCOCC2)cc1)c1cccc(F)c1	/	88.1*	4.0	6.2	/
CO[C@@H]1CN(C)C(=O)c2ccc(NS(C)(=O)=O)cc2OC[C@@H](C)N(Cc2nccs2)C[C@H]1C	0.4	/	2.4	/	/
O=C(c1ccc([N+](=O)[O-])o1)N1CCN(c2nc3c(F)cc(F)cc3s2)CC1	0.0	-79.0	-12.4	/	6.0
CC(=O)c1cccc(NC(=S)NC(=O)c2ccc(Cl)cc2)c1	0.0	97.2*	/	-2.7	17.5
CC(C)c1ccc(C(=O)NC2=NCCS2)cc1	1.2	43.5	-6.9	/	44.5*
COc1cccc(NC(=O)c2nnn(CCc3ccccc3)c2N)c1	0.2	40.6	77.7*	20.6	17.5
O=C(C[C@H]1CC[C@@H]2[C@H](COC[C@@H](O)CN2C(=O)c2ccccc2F)O1)NCc1ccc(-c2ccccc2)cc1	0.0	/	1.3	/	/
Cc1ccc(S(=O)(=O)NCC[C@@H]2CC[C@@H](NS(=O)(=O)c3ccccc3Cl)[C@H](CO)O2)cc1	0.7	/	9.8	/	/
Cc1ccccc1Nc1c(C)c(C)nc2ncnn12	0.0	-0.7	6.4	142.7*	-1.8
Cc1nc2ccc(NC(=O)N(C(C)C)C(C)C)cc2s1	/	/	44.4*	2.3	/
C[C@@H]1CN([C@H](C)CO)C(=O)Cc2cc(NC(=O)c3ccncc3)ccc2O[C@@H]1CN(C)C(=O)NC1CCCCC1	-0.5	/	-6.2	/	/
COCC(=O)N1C[C@H](C)[C@@H](OC)CN(C)C(=O)c2ccc(NC(=O)c3ccc(OC)cc3)cc2OC[C@@H]1C	0.0	/	/	/	/
COC(=O)N/N=C\C=C\c1ccc2c(c1)OCO2	/	32.1	/	-8.6	/
N#Cc1ccccc1OCCN1C(=O)c2ccccc2C1=O	/	71.5	56.3*	-0.2	/
COc1ccc(C(=O)Nc2ccc(C(F)(F)F)n(C)c2=O)cc1	0.0	28.4	/	1.3	63.4*
C[C@@H]1CN([C@H](C)CO)C(=O)c2cccc(NC(=O)C3CCOCC3)c2O[C@H]1CN(C)C(=O)Nc1ccc(F)cc1	0.0	/	4.2	/	/
CCS(=O)(=O)Nc1ccc2c(c1)C(=O)N(C)C[C@H](OC)[C@@H](C)CN(C(=O)C1CCC1)[C@H](C)CO2	-0.2	/	5.3	/	/
COc1cnn(-c2ccccc2)c(=O)c1OC	0.1	/	/	-2.5	50.1*
COc1ncccc1-c1cnc2cccnn12	0.4	/	2.5	-1.1	0.2
c1ccc(-c2noc(-c3ccc4c(c3)OCO4)n2)cc1	0.2	3.1	/	/	12.4
CCOC(=O)C(C)On1c(-c2ccccc2)nc2ccc([N+](=O)[O-])cc21 (configuration not stated)	/	98.8*	/	7.4	/
CCOC(=O)c1cnc(SC)nc1N	/	-7.7	2.2	-1.0	-0.9
Fc1ccc(-c2nn3c(C4COc5ccccc5O4)nnc3s2)cc1 (configuration not stated)	/	/	42.2*	-3.4	/
C/C=C/c1ccc2c(c1)O[C@@H](CN(C)C(=O)c1cnccn1)[C@@H](C)CN([C@@H](C)CO)S2(=O)=O	0.5	/	-1.6	/	/
NC(=O)Cc1c[nH]c2cccc(O)c12	/	/	-2.2	10.5	36.2*
SMILES	Xi reactivation	MITF act	esBAF inh	Vif imaging	Wnt act
COc1ccc(/C=C(/NC(=O)c2ccccc2Cl)C(=O)O)cc1	0.1	2.2	/	-6.7	47.0*
C[C@@H]1CN([C@H](C)CO)C(=O)c2cc(C3=CCCC3)cnc2O[C@@H]1CN(C)C(=O)C1CCOCC1	-0.2	/	-3.5	/	/
N/C(=N\OC(=O)Cc1ccc(Cl)cc1)c1ccccn1	/	78.0	46.9*	4.9	/
COC(=O)[C@@H]1[C@@H](CO)[C@@H]2Cn3c(ccc(-c4cccc(F)c4)c3=O)[C@@H]2N1Cc1ccccn1	0.4	/	1.3	/	/
C[C@@H]1CCCCO[C@@H](CN(C)C(=O)c2ccccc2)[C@H](C)CN([C@H](C)CO)C(=O)c2cc(NC(=O)CCC(F)(F)F)ccc2O1	0.2	/	8.0	/	/
O=C(Nc1ccc(Br)cc1F)c1ccc2nsnc2c1	0.1	128.5*	?	2.4	20.8
N#Cc1cn(-c2ccccc2)nc1-c1ccc2c(c1)OCCO2	/	123.0*	51.3*	8.3	0.0
Cc1ccc2cc3cc(C(=O)N4CCCCC4C)oc3nc2c1 (configuration not stated)	/	74.2	50.1*	0.1	/
CCOc1c(Cl)cc(C2NC(=O)NC(C)=C2C(=O)NCc2ccccc2)cc1OC (configuration not stated)	/	30.7	50.0*	8.5	/
Cc1ccc([C@H]2C[C@H](O)[C@@H](n3cc(C4CC4)nn3)CN2Cc2cccs2)cc1	-0.1	/	46.9*	3.0	1.4
CC(/C=N/NC(=O)c1ccccc1C)=C\c1ccccc1	4.6	/	/	0.3	?
Cc1cc(N2CCCCC2)nc2ccc(NC(=O)CCC(=O)NCCC(C)C)cc12	/	/	74.2*	-3.9	43.3*
CC(C)CN(C(=O)c1cccc(F)c1)c1c(N)n(CC(C)C)c(=O)[nH]c1=O	-0.1	/	-3.8	33.1	0.4
COc1ccc(-n2c(O)c(C=Nc3ccccc3)c3ccccc3c2=O)cc1	0.2	12.8	3.3	5.2	-6.7
COc1ccccc1NC(=O)c1ccc2nsnc2c1	0.0	90.7*	37.0	3.1	25.6
COCCNc1nc(C)cc(-c2cc(C(=O)Nc3ccccc3)on2)n1	/	14.3	-5.1	-15.2	/
C[C@H](CO)N1C[C@H](C)[C@H](CN(C)C(=O)Nc2ccc(F)cc2)Oc2ccc(NC(=O)Nc3ccccc3)cc2C1=O	-0.4	/	2.7	/	/
CCN(CC)CCCNC(=O)CCC(=O)Nc1ccc2nc(N3CCCCC3)cc(C)c2c1	0.0	20.9	8.8	-0.8	19.5
COc1ccccc1CNc1nc2cc(-c3ccccc3C)sc2c(=O)n1C	0.0	/	10.3	-8.2	-2.7
O=C(c1ccc2c(c1)OCO2)N1CC(=O)N2[C@H](CO)[C@H](c3ccc(C#CCC4CCCC4)cc3)[C@H]2C1	0.0	/	/	/	/
Cc1ccccc1-c1nnc(SCc2ccccc2F)o1	/	/	?	0.4	/
Cc1cc(C)cc(NC(=O)CCc2c(C)nn(-c3ccc(N4CCCCC4)nn3)c2C)c1	0.2	?	67.6*	-6.2	16.0
Fc1ccc(-c2csc(N3CCC(c4ccccc4)C3)n2)cc1 (configuration not stated)	/	63.8	50.3*	-8.4	3.9
CCC(c1nnc(SCc2nc3ccccc3s2)n1Cc1ccccc1)N(C)C (configuration not stated)	/	11.7	69.9*	/	/
Cc1ccc(S(=O)(=O)N[C@@H]2CC[C@@H](CCNC(=O)C3CCOCC3)O[C@H]2CO)cc1	0.0	/	-5.9	/	/
CCCC#Cc1ccc([C@@H]2[C@H](CO)N3C(=O)CN(C(=O)NC4CCCC4)C[C@@H]23)cc1	-0.1	/	/	/	/
CC(=O)c1cccc(NC(=S)NC(=O)c2ccccc2C)c1	0.3	14.5	/	-4.0	4.7
O=C(CSc1ncccn1)c1ccccc1Br	/	60.9	40.9*	/	/
